Assay results reported in PMC6635014 (Dalton transactions (Cambridge, England : 2003), 2019).

Tests used:
Format in all cases: cell-based
[1] = test system: doxorubicin-sensitive Colo 205 human colonic adenocarcinoma cells; assay: MTT assay for cytotoxic effect, Colo 205; settings: read-out: IC50 (μM), 72 h Colo 205
How it was run: (§1)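 Colo 205 and Colo 320/MDR-LRP were kept in RPMI 1640 with 10% heat-inactivated FBS, 2 mM L-glutamine, 1 mM Na-pyruvate and 10 mM HEPES, and detached with Trypsin-Versene. 1x10^4 cells per well went onto 2-fold serial compound dilutions (100 to 0.195 µM; DMSO stocks) for 72 h at 37 °C. Then MTT 4 h, SDS/0.01 M HCl overnight, OD 540/630 nm. IC50 from growth inhibition versus cell and medium controls. SF uses the MRC-5 IC50 from the same assay.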

[2] = test system: MRC-5 non-cancerous human embryonal lung fibroblast cells; assay: MTT assay for cytotoxic effect, MRC-5; settings: read-out: IC50 (μM), 72 h MRC-5
How it was run: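 MRC-5 fibroblasts were grown in EMEM with 10% heat-inactivated FBS and seeded 24 h at 37 °C, 5% CO2. Medium was then replaced by 2-fold serial compound dilutions (100 to 0.195 µM; 10 mM DMSO stocks), 72 h at 37 °C. MTT for 4 h, then SDS in 0.01 M HCl overnight. OD read at 540/630 nm. IC50 from % growth inhibition relative to cell and medium controls.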

[3] = test system: multidrug resistant Colo 320/MDR-LRP human colonic adenocarcinoma cells; assay: MTT assay for cytotoxic effect, Colo 320
How it was run: as §1

`N.N.[Cl][Pt][Cl]` [Cisplatin, reference compound] was tested, and the IC50 [1] was 31.9 ± 2.17 µM, the IC50 [2] was 12.4 ± 0.367 µM and the “SF(320) selectivity factor” value ([3]; SF(320) = IC50 MRC-5/IC50 Colo 320) was 3. It also gave an IC50 ([3]; read-out: IC50 (μM), 72 h Colo 320, 72 h, MTT) of 4.81 ± 0.68 µM.
